Test results from ChEMBL document CHEMBL1130095, “Synthesis of analogs of 2-methoxyestradiol with enhanced inhibitory effects on tubulin polymerization and cancer cell growth” (J Med Chem, 1997).

How the values were obtained:
UACC-62 = experiment: In vitro cytotoxicity value is the concentration corresponding to 50% growth inhibition against UACC-62(melanoma) cell line.; type: functional; conditions: Homo sapiens
DU-145 = experiment: In vitro cytotoxicity value is the concentration corresponding to 50% growth inhibition against DU-145 (prostate) cell line.; type: functional; conditions: Homo sapiens
HCT-116 = experiment: In vitro cytotoxicity value is the concentration of the compound corresponding to 50% growth inhibition against HCT116 (colon) cell line.; type: functional; conditions: Homo sapiens
[1] = tested on: Panel (Carcinoma cell lines); experiment: Mean graph midpoint for growth inhibition of all human cancer cell lines; type: functional
Tubulin = Tubulin (Bos taurus, UniProt Q6B856+Q862L2+Q862F3); experiment: The compound was evaluated for inhibition of tubulin polymerization, which is purified from bovine brain; type: functional
In short: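 Electrophoretically homogeneous bovine brain tubulin at 1.2 mg/mL (12 µM), preincubated at 26 °C with varying compound concentrations, then chilled on ice before GTP was added. Assembly was followed at 26 °C by turbidity at 350 nm, and the extent was read at 20 min. IC50 was derived graphically from at least two independent assays.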

SF-539 = experiment: In vitro cytotoxicity value is the concentration corresponding to 50% growth inhibition against […] (central nervous system) cell line.; type: functional; conditions: Homo sapiens
Tubulin (Bos taurus) = Tubulin (Bos taurus) (UniProt Q6B856+Q862L2+Q862F3); experiment: The compound was evaluated for inhibition of colchicine binding to tubulin.; type: protein assay; conditions: concentration not given here
In short: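 Mixtures held 1.0 µM bovine brain tubulin (0.1 mg/mL), 5.0 µM [³H]colchicine and 50 µM inhibitor, incubated 10 min at 37 °C. Bound-colchicine inhibition is given as percent, from triplicate samples in each experiment.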

SN12C = experiment: In vitro cytotoxicity value is the concentration corresponding to 50% growth inhibition against SN12C (renal) cell line.; type: functional; conditions: Homo sapiens
HOP-62 = experiment: In vitro cytotoxicity value is the concentration corresponding to 50% growth inhibition against HOP-62(non small cell lung) cell line.; type: functional; conditions: Homo sapiens
MDA-MB-435 = experiment: In vitro cytotoxicity value is the concentration corresponding to 50% growth inhibition against MDA-MB-435 (breast) cell line.; type: functional; conditions: Homo sapiens
OVCAR-3 = experiment: In vitro cytotoxicity value is the concentration corresponding to 50% growth inhibition against OVCAR-3 (ovarian) cell line.; type: functional; conditions: Homo sapiens

GI50 [1]: 9.8 µM
IC50 (Tubulin): 24 µM
inhibition (Tubulin (Bos taurus)): 1.7%
Compound: C[C@]12CC[C@@H]3c4cc(OCC(F)(F)F)c(O)cc4C(=O)C[C@H]3[C@@H]1CC[C@@H]2O
GI50 (UACC-62): 3.3 µM
GI50 (DU-145): 15 µM
GI50 (HCT-116): 3.7 µM
GI50 (SF-539): 5.1 µM
GI50 (SN12C): 24 µM
GI50 (HOP-62): 8.7 µM
GI50 (MDA-MB-435): 27 µM
GI50 (OVCAR-3): 3.5 µM
